Results: PMC3569009 (Journal of neurochemistry, 2012)

Columns and labels:
α2β4β3-nAChR = α2β4β3-nAChR (Homo sapiens, UniProt P30926+Q15822); experiment: two-electrode voltage clamp, Xenopus oocytes, peak inward current; type: cell-based
Outline: (§1)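 Human α2 and β4 (plus β3 for trinary) subunit cRNAs, ~4 ng each at 1:1 or 1:1:1, are injected into stage VI oocytes. Two to 7 days later, oocytes are clamped at –70 mV in Ringer, pH 7.5.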

α2β4-nAChR = α2β4-nAChR (Homo sapiens, UniProt P30926+Q15822); experiment: as above; type: cell-based
Outline: as §1

Sequence of α2β4β3-nAChR (Q15822 27-529): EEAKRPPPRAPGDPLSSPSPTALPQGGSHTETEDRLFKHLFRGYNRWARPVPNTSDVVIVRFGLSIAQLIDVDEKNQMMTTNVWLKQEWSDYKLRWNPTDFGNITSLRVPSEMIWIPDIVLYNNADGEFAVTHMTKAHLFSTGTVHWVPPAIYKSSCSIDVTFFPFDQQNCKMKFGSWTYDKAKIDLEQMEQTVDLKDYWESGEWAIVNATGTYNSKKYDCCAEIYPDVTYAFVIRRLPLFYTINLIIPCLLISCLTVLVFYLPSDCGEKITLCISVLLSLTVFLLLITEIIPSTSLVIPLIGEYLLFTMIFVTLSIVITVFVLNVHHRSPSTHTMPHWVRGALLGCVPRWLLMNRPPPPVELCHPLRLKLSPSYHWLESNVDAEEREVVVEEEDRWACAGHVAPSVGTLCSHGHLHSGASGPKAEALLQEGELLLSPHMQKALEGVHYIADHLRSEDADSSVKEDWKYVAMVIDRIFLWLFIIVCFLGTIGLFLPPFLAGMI
Sequence of α2β4β3-nAChR (P30926 22-498): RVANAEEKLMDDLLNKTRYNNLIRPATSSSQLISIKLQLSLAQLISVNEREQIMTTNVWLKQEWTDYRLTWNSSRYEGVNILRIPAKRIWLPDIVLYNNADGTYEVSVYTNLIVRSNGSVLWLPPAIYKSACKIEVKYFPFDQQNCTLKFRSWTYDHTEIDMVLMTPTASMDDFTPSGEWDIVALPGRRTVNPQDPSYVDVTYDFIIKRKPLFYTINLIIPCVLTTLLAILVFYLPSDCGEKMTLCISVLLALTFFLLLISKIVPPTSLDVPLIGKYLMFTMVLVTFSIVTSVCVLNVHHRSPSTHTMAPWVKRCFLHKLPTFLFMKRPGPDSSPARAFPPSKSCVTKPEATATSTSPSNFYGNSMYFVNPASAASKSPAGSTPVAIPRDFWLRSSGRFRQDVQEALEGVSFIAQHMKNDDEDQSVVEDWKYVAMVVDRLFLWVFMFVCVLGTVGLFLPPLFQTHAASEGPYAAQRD
Sequence of α2β4β3-nAChR (Q05901 22-458 partner): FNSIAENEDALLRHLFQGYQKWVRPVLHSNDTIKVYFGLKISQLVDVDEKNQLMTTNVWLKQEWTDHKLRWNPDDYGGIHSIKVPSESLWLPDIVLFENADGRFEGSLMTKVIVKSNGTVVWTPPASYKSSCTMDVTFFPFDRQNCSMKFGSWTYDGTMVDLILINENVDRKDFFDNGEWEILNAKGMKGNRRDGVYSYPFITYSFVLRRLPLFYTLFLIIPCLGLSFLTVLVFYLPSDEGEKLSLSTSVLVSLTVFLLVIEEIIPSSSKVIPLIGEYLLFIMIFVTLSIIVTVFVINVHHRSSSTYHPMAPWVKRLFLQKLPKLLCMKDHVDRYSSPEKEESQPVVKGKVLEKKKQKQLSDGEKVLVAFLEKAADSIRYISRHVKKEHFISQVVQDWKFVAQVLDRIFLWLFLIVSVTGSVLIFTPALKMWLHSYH
Sequence of α2β4-nAChR (Q15822 27-529): as the sequence (Q15822 27-529) above
Sequence of α2β4-nAChR (P30926 22-498): as the sequence (P30926 22-498) above

CN1CCC[C@H]1c1cccnc1 [nicotine]
EC50 (α2β4β3-nAChR): 7.3 µM | EC50 (α2β4-nAChR): 8.6 µM
